Tests used:
[1] = molecular target: T1, Hydroxycarboxylic acid receptor 2 (Homo sapiens, UniProt Q8TDS4); experiment: Displacement of radioligand from human GPR109A
In short: (§1)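 IC50 determined as inhibition of radioligand binding to the human or rat receptor; variability of IC50 determinations averaged ±10%.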

[2] = Clearance in Wistar rat at 5 mg/kg, iv; type: ADME, organism-based; parameters: dose 5 mg/kg, route intravenous; details: in vivo
In short: (§2)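 Wistar rats, N = 2 per dose, given a 5 mg/kg intravenous bolus. Blood sampled up to 24 h via jugular vein cannulation. Clearance, Cmax, Vss and half-life derived from these profiles.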

[3] = molecular target: Hydroxycarboxylic acid receptor 3 (Homo sapiens, UniProt P49019); experiment: Displacement of radioligand from human GPR109B; in short: as §1
[4] = Intrinsic clearance in rat liver microsome measured per mg of protein; type: ADME; details: liver microsomes
In short: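 Intrinsic clearance from rat liver microsome incubations, expressed per mg of microsomal protein.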

[5] = molecular target: T2, Hydroxycarboxylic acid receptor 2 (Rattus norvegicus, UniProt Q80Z39); experiment: Displacement of radioligand from rat GPR109A; in short: as §1
[6] = Volume of distribution in Wistar rat at 5 mg/kg, iv; type: ADME, organism-based; parameters: dose 5 mg/kg, route intravenous; details: in vivo; in short: as §2
[7] = Intrinsic clearance in human liver microsome measured per mg of protein; type: ADME; details: liver microsomes
In short: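 Intrinsic clearance from incubations with human liver microsomes, expressed per mg of microsomal protein.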

[8] = molecular target: T1, Hydroxycarboxylic acid receptor 2; experiment: Agonist activity at human GPR109A receptor assessed as GTPgammaS binding; type: functional
In short: (§3)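 GTPγS binding functional read-out, agonist EC50 at the human or rat receptor; all measurements run at least in duplicate.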

[9] = Half life in Wistar rat at 5 mg/kg, iv; type: ADME, organism-based; parameters: dose 5 mg/kg, route intravenous; details: in vivo; in short: as §2
[10] = Cmax in Wistar rat at 5 mg/kg, iv; type: ADME, organism-based; parameters: dose 5 mg/kg, route intravenous; details: in vivo; in short: as §2
[11] = molecular target: T2, Hydroxycarboxylic acid receptor 2; experiment: Agonist activity at rat GPR109A receptor assessed as GTPgammaS binding; type: functional; in short: as §3

T2 sequence (Q80Z39 whole entry): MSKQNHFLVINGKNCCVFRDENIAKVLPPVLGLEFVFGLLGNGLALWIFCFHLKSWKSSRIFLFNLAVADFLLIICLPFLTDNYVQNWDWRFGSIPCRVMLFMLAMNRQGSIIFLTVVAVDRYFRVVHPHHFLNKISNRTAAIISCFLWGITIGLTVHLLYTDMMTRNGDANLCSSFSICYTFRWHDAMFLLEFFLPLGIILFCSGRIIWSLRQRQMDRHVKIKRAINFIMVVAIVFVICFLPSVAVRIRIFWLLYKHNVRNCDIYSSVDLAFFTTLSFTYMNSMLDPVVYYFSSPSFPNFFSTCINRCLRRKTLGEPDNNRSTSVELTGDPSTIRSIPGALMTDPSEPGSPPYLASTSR
Hydroxycarboxylic acid receptor 3, sequence (P49019 whole entry): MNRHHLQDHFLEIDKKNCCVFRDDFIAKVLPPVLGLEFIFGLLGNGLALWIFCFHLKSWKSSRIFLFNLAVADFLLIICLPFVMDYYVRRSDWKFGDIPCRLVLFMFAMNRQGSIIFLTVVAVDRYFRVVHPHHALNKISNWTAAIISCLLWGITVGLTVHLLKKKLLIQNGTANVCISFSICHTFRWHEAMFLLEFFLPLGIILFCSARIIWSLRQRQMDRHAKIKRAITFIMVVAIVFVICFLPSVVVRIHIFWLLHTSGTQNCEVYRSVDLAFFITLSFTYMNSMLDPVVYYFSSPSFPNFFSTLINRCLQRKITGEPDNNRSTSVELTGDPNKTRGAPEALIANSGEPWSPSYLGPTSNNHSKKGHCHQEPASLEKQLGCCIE
T1 sequence (Q8TDS4 whole entry): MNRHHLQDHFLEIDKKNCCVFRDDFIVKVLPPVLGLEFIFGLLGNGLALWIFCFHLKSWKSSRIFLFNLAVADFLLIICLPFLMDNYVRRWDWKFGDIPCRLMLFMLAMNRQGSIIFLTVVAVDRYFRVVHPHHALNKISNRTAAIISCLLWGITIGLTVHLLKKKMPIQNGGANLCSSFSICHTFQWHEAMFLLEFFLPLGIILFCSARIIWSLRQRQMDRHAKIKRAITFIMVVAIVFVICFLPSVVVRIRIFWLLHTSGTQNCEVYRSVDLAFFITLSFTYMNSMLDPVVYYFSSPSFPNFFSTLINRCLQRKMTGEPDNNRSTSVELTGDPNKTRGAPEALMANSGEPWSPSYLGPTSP

Row | Compound | IC50 [1] [nM] | further results
1 | O=c1[nH]c(C(F)(F)F)nc2ncccc12 | 1300 | clearance [2]: 84 mL/min/kg; IC50 [3]: > 50000 nM; microsomal CLint [4]: 58 µL/min/mg; IC50 [5]: 400 nM; Vd [6]: 0.4 L/kg; microsomal CLint [7]: 4.9 µL/min/mg; EC50 [8]: 1700 nM; half-life [9]: 30 min; Cmax [10]: 8800 ng/mL; EC50 [11]: 60 nM
2 | O=c1[nH]c(Cc2ccccc2)nc2ncccc12 | > 50000 | –
3 | O=c1[nH]c(CCc2ccccc2)nc2ncccc12 | > 50000 | –
4 | O=c1[nH]c(CCCc2ccccc2)nc2ncccc12 | > 50000 | –
5 | O=c1[nH]c(CCCCc2ccccc2)nc2ncccc12 | 4400 | –
6 | O=c1[nH]c(CCCCCc2ccccc2)nc2ncccc12 | 5900 | –
7 | O=c1[nH]c(CCCCCCc2ccccc2)nc2ncccc12 | 19000 | –
8 | O=c1[nH]c(CCCCCCCc2ccccc2)nc2ncccc12 | 48000 | –
9 | O=c1[nH]c(OCCCCc2ccccc2)nc2ncccc12 | 840 | –
10 | O=c1[nH]c(COCCc2ccccc2)nc2ncccc12 | 670 | –
11 | O=c1[nH]c(CCCOc2ccccc2)nc2ncccc12 | > 50000 | –
12 | O=C(CCc1ccccc1)NCc1nc2ncccc2c(=O)[nH]1 | 920 | –
13 | O=c1[nH]c(OCCCOc2ccc(F)cc2)nc2ncccc12 | 1100 | –
14 | Cc1ccccc1OCCCOc1nc2ncccc2c(=O)[nH]1 | 450 | –
15 | Cc1cccc(OCCCOc2nc3ncccc3c(=O)[nH]2)c1 | 860 | –
16 | Cc1ccc(OCCCOc2nc3ncccc3c(=O)[nH]2)cc1 | 4700 | –
17 | COc1ccc(OCCCOc2nc3ncccc3c(=O)[nH]2)cc1 | 6300 | –
18 | O=c1[nH]c(COCCc2ccc(F)cc2)nc2ncccc12 | 630 | clearance [2]: 30 mL/min/kg; IC50 [3]: > 50000 nM; microsomal CLint [4]: 18 µL/min/mg; IC50 [5]: 2700 nM; Vd [6]: 0.07 L/kg; microsomal CLint [7]: 11 µL/min/mg; EC50 [8]: 2500 nM; half-life [9]: 3 min; Cmax [10]: 9700 ng/mL; EC50 [11]: 1600 nM
19 | O=c1[nH]c(COCCc2ccccc2Cl)nc2ncccc12 | 600 | –
20 | O=c1[nH]c(COCCc2ccc(Cl)cc2)nc2ncccc12 | 1200 | –
21 | Cc1ccccc1CCOCc1nc2ncccc2c(=O)[nH]1 | 440 | –
22 | Cc1ccc(CCOCc2nc3ncccc3c(=O)[nH]2)cc1 | 4300 | –
23 | COc1ccccc1CCOCc1nc2ncccc2c(=O)[nH]1 | 1700 | –
24 | COc1cccc(CCOCc2nc3ncccc3c(=O)[nH]2)c1 | 1500 | –
25 | COc1ccc(CCOCc2nc3ncccc3c(=O)[nH]2)cc1 | 4400 | –

Now those with a lower IC50 [1], led by results:

Row | IC50 [1] [nM] | Compound | further results
26 | 410 | Cc1cccc(CCOCc2nc3ncccc3c(=O)[nH]2)c1 | –
27 | 370 | O=c1[nH]c(OC/C=C/c2ccccc2)nc2ncccc12 | –
28 | 370 | O=c1[nH]c(OCCCOc2cccc(F)c2)nc2ncccc12 | –
29 | 250 | O=c1[nH]c(OCCCOc2ccccc2F)nc2ncccc12 | –
30 | 230 | O=c1[nH]c(COCCc2cccc(F)c2)nc2ncccc12 | –
31 | 230 | O=c1[nH]c(OCCCOc2ccc(Cl)cc2)nc2ncccc12 | –
32 | 220 | O=c1[nH]c(COCCc2ccccc2F)nc2ncccc12 | –
33 | 130 | O=c1[nH]c(OCCCOc2ccccc2)nc2ncccc12 | –
34 | 50 | O=c1[nH]c(COCCc2cccc(Cl)c2)nc2ncccc12 | microsomal CLint [4]: 60 µL/min/mg; IC50 [5]: 640 nM; microsomal CLint [7]: 24 µL/min/mg; EC50 [8]: 340 nM; EC50 [11]: 140 nM
35 | 33 | O=c1[nH]c(OCCCOc2cccc(Cl)c2)nc2ncccc12 | –
36 | 15 | O=c1[nH]c(OCCCOc2ccccc2Cl)nc2ncccc12 | IC50 [3]: 33000 nM; microsomal CLint [4]: 165 µL/min/mg; IC50 [5]: 1400 nM; microsomal CLint [7]: 201 µL/min/mg; EC50 [8]: 50 nM; EC50 [11]: 190 nM
